Drawing on ChEMBL document CHEMBL2016492, “Design and synthesis of carbamate and thiocarbamate derivatives and their inhibitory activities of NO production in LPS activated macrophages” (Bioorg Med Chem Lett, 2012), this text covers inhibition and IC50 for twelve molecules.

Each structure is given as a SMILES string. pIC50: −log10 of the molar value. Active and inactive are the calls of the source. The rule behind the calls is not given here.

Test [1] deals with RAW264.7. Nature of the test: Inhibition of LPS-induced NO production in mouse RAW264.7 cells at 20 uM after 20 hrs by Griess method. The following applies: RAW264.7, 20 h. It counts as functional. The method in brief:
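Same nitrite read-out in RAW 264.7 cells: 1% FBS medium, LPS 1 μg/mL with compound at 20 μM for 20 h. Griess reagent, 570 nm, nitrite standard curve. Percent inhibition relative to LPS-only control, n = 3.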

Test [2] has as its system RAW264.7. The test can be described thus: Inhibition of LPS-induced iNOS mRNA expression in mouse RAW264.7 cells at 20 uM after 6 hrs by RT-PCR analysis. It counts as functional, cell-based. The method in brief: (§1)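 RAW 264.7 cells at 8 × 10⁵ per 60 mm dish stimulated 6 h with LPS (1 μg/mL) plus compound at 5 or 20 μM. Total RNA extracted; iNOS mRNA measured by RT-PCR with β-actin as internal control. PCR run 25 cycles (94 °C 30 s, 55 °C 30 s, 72 °C 30 s); products run on 2% agarose gel. Representative of three independent experiments.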

Test [3] concerns RAW264.7. The test can be described thus: Inhibition of LPS-induced NO production in mouse RAW264.7 cells after 20 hrs by Griess method. It counts as functional, cell-based. The following applies: RAW264.7, 20 h. A digest of the protocol:
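RAW 264.7 cells in 10% FBS-DMEM plated at 1 × 10⁵ cells/mL for 24 h, then switched to 1% FBS medium. Incubated 20 h with LPS (1 μg/mL) ± compounds. Nitrite in supernatant measured with Griess reagent, 10 min at room temperature, absorbance 570 nm, sodium nitrite standard curve. IC50 taken from dose–response curve; mean ± SD of three experiments.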
In general terms: The Griess reaction detects nitrite, a stable product of nitric oxide.

Test [4] addresses Transcription factor p65 (Mus musculus) (UniProt Q04207). The test can be described thus: Inhibition of NF-kB p65 nuclear translocation in LPS-stimulated mouse RAW264.7 cells at 20 uM treated 30 mins before LPS challenge measured after 15 mins by Western blot analysis.
The subject of test [5] is RAW264.7. The test can be described thus: Inhibition of LPS-induced iNOS protein expression in mouse RAW264.7 cells at 20 uM after 20 hrs by Western blot analysis. Type of test: functional, cell-based. The method in brief: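 RAW 264.7 cells at 8 × 10⁵ per 60 mm dish treated 20 h with LPS (1 μg/mL) and compound (5, 20 μM). Cells washed and lysed; 20 μg lysate protein run on 8% SDS-PAGE, transferred to PVDF. Probed with anti-iNOS and anti-β-actin (internal control); ECL detection. Representative of three independent experiments.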
(Immunoblotting shows a protein as a band on a membrane.)

In test [6] the target is Transcription factor p65 (Mus musculus) (UniProt Q04207). The test can be described thus: Inhibition of NF-kB p65 nuclear translocation in LPS-stimulated mouse RAW264.7 cells at 5 uM treated 30 mins before LPS challenge measured after 15 mins by Western blot analysis.
Chain of Transcription factor p65 (Mus musculus) (Q04207 whole entry): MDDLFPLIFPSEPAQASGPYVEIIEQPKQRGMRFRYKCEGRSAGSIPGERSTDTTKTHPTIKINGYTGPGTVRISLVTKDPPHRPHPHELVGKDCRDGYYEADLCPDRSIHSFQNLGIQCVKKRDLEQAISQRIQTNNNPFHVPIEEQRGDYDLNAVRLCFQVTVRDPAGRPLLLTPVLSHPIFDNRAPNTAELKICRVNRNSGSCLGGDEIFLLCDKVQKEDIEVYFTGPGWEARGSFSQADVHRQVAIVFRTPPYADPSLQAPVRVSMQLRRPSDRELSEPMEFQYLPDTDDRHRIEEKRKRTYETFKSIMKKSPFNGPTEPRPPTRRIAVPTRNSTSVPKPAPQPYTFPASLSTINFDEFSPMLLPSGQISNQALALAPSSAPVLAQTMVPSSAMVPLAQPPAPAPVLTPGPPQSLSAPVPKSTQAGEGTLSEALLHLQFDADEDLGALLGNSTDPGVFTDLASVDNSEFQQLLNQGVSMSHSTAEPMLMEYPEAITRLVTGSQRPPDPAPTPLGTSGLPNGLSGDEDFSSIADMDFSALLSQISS
The test system of test [7] is RAW264.7. The test can be described thus: Inhibition of LPS-induced NO production in mouse RAW264.7 cells at 100 uM after 20 hrs by Griess method. It counts as functional. The following applies: RAW264.7, 20 h.
Test [8] relates to RAW264.7. The test can be described thus: Inhibition of LPS-induced iNOS mRNA expression in mouse RAW264.7 cells at 5 uM after 6 hrs by RT-PCR analysis. Type of test: functional, cell-based. The method in brief: as §1

The inhibition is the share of the control response that was lost under treatment. As to `CSC(=O)Nc1ccc(OCCn2c3ccccc3c3ccccc32)cc1`, the inhibition at 20 µM in the test on RAW264.7 [1] is 44%.
Still for that read-out and setting: next, `S=C(Nc1ccc(OCCn2c3ccccc3c3ccccc32)cc1)OCc1ccccc1`: 18%.
For orientation: pIC50 means the IC50 on a negative log10 scale, so that one unit is a factor of ten. For the molecule `COC(=S)Nc1ccc(OCCn2c3ccccc3c3ccccc32)cc1`, the inhibition result (in the test on RAW264.7 [2]; in test [4]; with RAW264.7 [5]; in test [6]) was “Active” in each case. Testing at 20 µM with RAW264.7 [1] gave an inhibition of 60%. This molecule also showed a pIC50 with RAW264.7 [3] of 4.92.
Regarding `CCOC(=O)CNC(=O)Oc1ccc(OCCn2c3ccccc3c3ccccc32)cc1`, testing at 20 µM with RAW264.7 [1] gave an inhibition of 35%.
Molecule `N=C(N)NN` [PIMAGEDINE] returned an inhibition at 100 µM in the test on RAW264.7 [7] of 74%.
Consider `CCSC(=O)Nc1ccc(OCCn2c3ccccc3c3ccccc32)cc1`, for which, in the test with RAW264.7 [1], the inhibition at 20 µM is 26%.
Same read-out and setting: to `CCNC(=S)Oc1ccc(OCCn2c3ccccc3c3ccccc32)cc1` belongs 10%.
Same read-out and setting: to `CCNC(=O)Oc1ccc(OCCn2c3ccccc3c3ccccc32)cc1` belongs 10%.
Still for that read-out and setting: next, `CC(C)OC(=S)Nc1ccc(OCCn2c3ccccc3c3ccccc32)cc1`: 20%.
The molecule `COC(=O)CNC(=O)Oc1ccc(OCCn2c3ccccc3c3ccccc32)cc1` gave an inhibition at 20 µM in the test on RAW264.7 [1] of 33%.
On the same count and under the same terms, next, `O=C(Nc1ccc(OCCn2c3ccccc3c3ccccc32)cc1)Oc1ccc([N+](=O)[O-])cc1`: 22%.
Consider `CCOC(=O)CNC(=S)Oc1ccc(OCCn2c3ccccc3c3ccccc32)cc1`, for which the inhibition result (with RAW264.7 [2]; in the test with RAW264.7 [8]; in test [4]; in the test on RAW264.7 [5]; in test [6]) was “Active” each time. Besides, in the test on RAW264.7 [1], at 20 µM the inhibition was 73%. The pIC50 in the test on RAW264.7 [3] was 5.19.
